Screening results deposited in PubChem BioAssay by several laboratories.
CHT PAM: allosterically activates the human high affinity choline transporter | 310,000 compounds, 0.49% hits | CHT-expressing cells, membrane potential dye, choline EC20; hits give high values; LV-AA mutant CHT in HEK293 cells | AID 488977 | B-score at 10 µM;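 active means initial fluorescence not abnormally high and integrated response B-score, plate-corrected, over 3 SD above library mean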
Target sequence (Q9GZV3 whole entry, looked up): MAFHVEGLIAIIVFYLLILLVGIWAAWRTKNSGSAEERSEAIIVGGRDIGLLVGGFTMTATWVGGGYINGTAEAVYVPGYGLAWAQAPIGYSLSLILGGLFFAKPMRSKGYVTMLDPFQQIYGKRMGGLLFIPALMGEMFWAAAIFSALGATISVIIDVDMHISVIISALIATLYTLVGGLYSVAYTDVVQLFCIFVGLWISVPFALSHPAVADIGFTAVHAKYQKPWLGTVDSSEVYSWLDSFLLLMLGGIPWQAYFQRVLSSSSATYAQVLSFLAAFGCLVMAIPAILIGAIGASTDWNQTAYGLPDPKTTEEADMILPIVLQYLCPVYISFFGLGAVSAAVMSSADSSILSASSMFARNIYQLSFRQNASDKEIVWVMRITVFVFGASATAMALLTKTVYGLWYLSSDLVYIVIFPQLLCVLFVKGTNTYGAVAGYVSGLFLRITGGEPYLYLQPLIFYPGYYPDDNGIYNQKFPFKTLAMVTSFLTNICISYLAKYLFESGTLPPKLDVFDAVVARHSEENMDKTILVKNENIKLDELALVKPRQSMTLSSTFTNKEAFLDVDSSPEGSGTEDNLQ
T cruzi repl: T. cruzi replication inhibition | 300,000 compounds, 1.4% hits | T. cruzi beta-gal in NIH3T3, luminescence, 90 h | inhibition, % (test concentration not listed);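 active means mean inhibition across valid replicates above about 55%, limit read from the data; inconclusive means mean below that limit but half or more replicates reach it; inactive means mean below it, under half of replicates reach it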;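 further: signal also drops with host cell toxicity which is not excluded here; 0% = plate median of DMSO wells and 100% = zero luminescence signal; higher percent means less beta-gal luminescence so fewer parasites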
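System: Mouse NIH/3T3 fibroblasts infected with β-gal-expressing T. cruzi Tulahuen C4 | Quantity: NIH/3T3 cells, 5,000 per well | Reagent: 5000 reporter trypomastigotes per well | Dosing: Compound pinned at 50 nL/well, DMSO | Schedule: 3 h host attachment, then at least 90 h co-culture | Detection: GalScreen luminescence, 60 min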
CHT block: human CHT choline transport inhibition | CHT-expressing cells, membrane potential dye, choline response; hits give low values | Q9GZV3 | B-score at 10 µM | 310,000 compounds, 0.86% hits;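 active means B-score over 3 SD under the library average, and starting fluorescence ratio not unusually high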;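 further: choline stimulus applied at its EC90 after an EC20 pre-addition; B-score computed on integrated fluorescence ratio after choline addition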
PolyA inh: yeast polyadenylation inhibition | S. cerevisiae SKY197-pL101 polyadenylation reporter, beta-gal luminescence; efflux-impaired pdr1/pdr3 knockout yeast; score 100 = 6 SD above DMSO | activity score, % at 12 µM | 300,000 compounds, 0.02% hits;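 active means lowest replicate activity score at least 50, where 100 means six control SD above control mean; inconclusive means lowest score under 50 but half or more replicates reach 50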;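 further: yeast exposed to compound for 9 h at 30 °C; higher score means more reporter readthrough which indicates perturbed polyadenylation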
An asterisk follows results filed as active; i = inactive; ? = inconclusive; . = not tested or not shown. In the library only some 2.6% were active in any assay of this set; here they are far more common.

SMILES	CHT PAM	T cruzi repl	CHT block	PolyA inh
Cc1ccc(-n2c(SCC(=O)N/N=C/c3c(C)nn(-c4ccccc4)c3C)nc3ccccc3c2=O)cc1	i	36.2	i	2.7
CN1CCN(c2ccc(S(=O)(=O)N3CCCCC3)cc2NC(=O)/C=C/c2ccc(Cl)c([N+](=O)[O-])c2)CC1	i	59.7*	i	-6.8
S=C(Nc1ccc(Br)cc1)N1CCn2cccc2C1c1cccnc1 (stereo not given)	.	78.7*	.	13.0
CC1CCCN(CCOCCSc2ccccc2)C1 (stereo not given)	i	59.9*	i	-7.4
Cn1nc(C(F)(F)F)c(-c2ccccc2)c1NC(=O)CCC(=O)O	i	-9.9	i	25.8
CCN(CC(=O)Nc1cc(Cl)ccc1C)C(=O)CCS(=O)(=O)c1ccc(C)cc1	i	2.6	i	-12.3
CC1(C)CC(=O)C=C(C(=O)N2CCCC(C(=O)c3cccc(C(F)(F)F)c3)C2)O1 (stereo not given)	i	-2.6	i	-6.6
S=C(Nc1ccccc1)Nc1ccccc1Br	i	-0.7	i	17.1
CC(C)NC(=O)C1CCN(C2CCN(C(=O)c3scc4c3CCCC4)CC2)CC1	i	8.6	i	-6.5
O=C1N[C@H](C(=O)O)CS1	i	-16.4	i	-10.3
O=C(Nc1cccnc1)c1ccc(COc2cc(Cl)ccc2Cl)o1	i	-14.2	i	-4.1
COC(=O)C1=CN(Cc2ccc(OC)c(OC)c2)C=C(C(=O)OC)C1c1cccc(O)c1	i	58.3*	i	23.2
CC(=O)Nc1ccc(NC2=C/C(=N/S(=O)(=O)c3cccs3)c3ccccc3C2=O)cc1	i	56.5*	i	17.8
Cn1c(=O)c([N+](=O)[O-])c(Cl)c2ccccc21	.	88.0*	.	-5.5
O=C1NC(c2ccccc2)=C(c2ccc3ccccc3n2)C(c2ccc(F)cc2)N1 (stereo not given)	i	8.3	i	-2.9
Cc1ccc(S(=O)(=O)NCc2csc(-c3cccs3)n2)cc1	i	-2.0	i	-18.0
N#Cc1c(N)n(Cc2ccccc2)c(=O)c2cc([N+](=O)[O-])ccc12	i	57.2*	i	1.9
Cc1cc(C)n(CC(=O)N/N=C/c2cc(Br)cc([N+](=O)[O-])c2O)n1	i	64.8*	i	-47.4
Cc1ccccc1NC1=C/C(=N\S(=O)(=O)c2cccs2)c2ccccc2C1=O	i	57.5*	i	-50.3
NC(=S)N/N=C/c1ccc(-c2cc(Cl)ccc2Cl)o1	i	67.3*	i	-50.2
Cc1cccc(OCC(=O)Nc2cc(S(=O)(=O)N3CCCCC3)ccc2N2CCN(C)CC2)c1	i	50.3	i	-22.0
O=C(N/N=C/c1ccc(-c2ccccc2Cl)o1)c1ccccc1	i	75.0*	i	13.0
O=C(Nc1nc(-c2ccccn2)cs1)c1ccc(Cl)s1	i	58.2*	i	14.2
O=C(NCCC1=CCCCC1)c1ccc(-n2cncn2)c([N+](=O)[O-])c1	i	-0.5	i	-1.3
COc1ccc(OCc2cc(C(=O)NC(C)Cn3cncn3)no2)c(Cl)c1 (stereo not given)	i	-13.1	i	3.0
SMILES	CHT PAM	T cruzi repl	CHT block	PolyA inh
CC1CCN(CCCNC(=O)c2cc3c(Cl)nc4ccccc4c3s2)CC1	i	56.0*	i	4.6
Cc1cccc(CN2CCCC(C(=O)N3CCc4ccccc4C3)C2)c1 (stereo not given)	i	54.6*	i	1.0
Cn1c(CNC(=O)CCNC(=O)c2ccccc2F)cc(=O)n(C)c1=O	i	-19.8	i	-5.1
CSc1ccccc1NC(=S)N/N=C/c1cccn1Cc1ccc(F)cc1	i	36.7	i	4.8
O=C1N/C(=N\N=C\c2ccc3ncccc3c2)SC1Cc1ccc(SC(F)F)cc1 (stereo not given)	i	32.8	i	.
CN(C)c1ccc(CNCCC2CCOC(C)(C)C2)cc1 (stereo not given)	i	58.0*	i	14.7
CCOC(=O)C1(CCOc2ccccc2)CCN(Cc2cccc3nonc23)CC1	i	57.4*	i	-10.8
COc1ccc(-c2nc(N)ncc2-c2ccccc2)c(O)c1	i	14.3	i	-20.6
CCOc1ccc(N(C)S(=O)(=O)c2ccc3[nH]cc(C(=O)NCC4CCCO4)c(=O)c3c2)cc1 (stereo not given)	i	13.1	i	17.1
CCCN1C2CCCC1CC(NC(=O)c1ccccc1Br)C2 (stereo not given)	i	11.7	i	-8.4
Nc1c(C(=O)Nc2ccccc2)sc2nc(-c3cccnc3)ccc12	i	-8.9	-4.94*	3.9
CCn1c(-c2ccccc2)c(C(=O)CCl)c2ccccc21	i	61.5*	i	-20.2
CCCN1CCN(C(=O)C2CCN(S(=O)(=O)c3c(C)noc3/C=C/c3ccc(C)cc3)CC2)CC1	i	32.9	i	13.4
